Measured values taken from publication PMC4672865 (Organic letters, 2015).

Molecular target: DNA polymerase β (pol β) (Homo sapiens, UniProt P06746)
Assay: X-ray crystal structure of ternary complex with DNA
Assay type: biochemical
In short: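 Standard gel assay of pol β: test compound at variable concentrations against a constant dTTP concentration. An observed rate is determined at each inhibitor concentration, rates are plotted against inhibitor concentration, and the data are fit to a hyperbolic decay curve to calculate Ki. Crystal structures are of ternary complexes of test compound with pol β and DNA.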

Question: Which Ki does the source give for `Cc1cn([C@H]2C[C@H](O)[C@@H](COP(=O)(O)CP(=O)(O)NP(=O)(O)O)O2)c(=O)[nH]c1=O` [1a, (α,β)-CH2-(β,γ)-NH-dTTP] here?
Answer: 2.7 µM

Question: Which Ki does the source give for `Cc1cn([C@H]2C[C@H](O)[C@@H](COP(=O)(O)NP(=O)(O)CP(=O)(O)O)O2)c(=O)[nH]c1=O` [1b, (α,β)-NH-(β,γ)-CH2-dTTP] here?
Answer: 23 µM
